Bioassay records from PubChem BioAssay.
This is a sample that favours compounds with a hit; in the whole collection about 2.6% have one here.
PolyA inhibitor: polyadenylation inhibitors in yeast reporter cells, primary screen, luminescence, S. cerevisiae. S. cerevisiae SKY197-pL101 polyadenylation reporter, beta-gal luminescence; efflux-impaired pdr1/pdr3 knockout yeast; score 100 = 6 SD above DMSO. activity score, % at 12 µM. 300,000 compounds, 0.02% hits;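 active = lowest replicate activity score at least 50, where 100 means six control SD above control mean; inconclusive = lowest score under 50 but half or more replicates reach 50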;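 note: yeast exposed to compound for 9 h at 30 °C; higher score means more reporter readthrough which indicates perturbed polyadenylation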
CHT allo act: CHT positive allosteric modulators, primary screen, cell-based, membrane potential dye, choline EC20. B-score at 10 µM. High affinity choline transporter 1 (Homo sapiens), Q9GZV3. 310,000 compounds, 0.49% hits. CHT-expressing cells; hits give high values; LV-AA mutant CHT in HEK293 cells. AID 488977, 2010;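 active = initial fluorescence not abnormally high and integrated response B-score, plate-corrected, over 3 SD above library mean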
Target sequence (Q9GZV3 whole entry, looked up): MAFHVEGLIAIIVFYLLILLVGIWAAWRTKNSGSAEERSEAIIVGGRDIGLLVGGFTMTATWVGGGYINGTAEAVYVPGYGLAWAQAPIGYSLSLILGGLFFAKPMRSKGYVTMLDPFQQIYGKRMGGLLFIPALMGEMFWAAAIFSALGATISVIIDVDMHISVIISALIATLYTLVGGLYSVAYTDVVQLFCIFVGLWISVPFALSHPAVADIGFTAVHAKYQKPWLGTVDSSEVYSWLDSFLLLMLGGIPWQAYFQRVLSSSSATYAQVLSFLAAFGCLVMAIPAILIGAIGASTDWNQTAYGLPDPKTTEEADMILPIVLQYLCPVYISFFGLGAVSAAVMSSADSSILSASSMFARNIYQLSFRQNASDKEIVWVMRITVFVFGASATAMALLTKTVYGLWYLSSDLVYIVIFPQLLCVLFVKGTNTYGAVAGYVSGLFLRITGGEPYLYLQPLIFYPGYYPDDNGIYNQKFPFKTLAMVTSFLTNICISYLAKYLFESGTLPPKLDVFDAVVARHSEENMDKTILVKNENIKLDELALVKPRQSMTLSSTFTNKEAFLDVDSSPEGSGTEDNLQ
T cruzi inh: inhibitors of intracellular T. cruzi growth, primary screen, luminescence, NIH3T3 host cells; T. cruzi beta-gal in NIH3T3, 90 h; 300,000 compounds, 1.4% hits; inhibition, % (no concentration beside the values);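 active = mean inhibition across valid replicates above about 55%, limit read from the data; inconclusive = mean below that limit but half or more replicates reach it; inactive = mean below it, under half of replicates reach it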;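 note: signal also drops with host cell toxicity which is not excluded here; 0% = plate median of DMSO wells and 100% = zero luminescence signal; higher percent means less beta-gal luminescence so fewer parasites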
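Test system: β-gal T. cruzi (Tulahuen C4) inside NIH/3T3 cells / Quantity: 5,000 cells/well / Measured by: luminescence from GalScreen with 0.05% NP40, read after 60 min / Medium: DMEM plus 2% FBS / Measure: parasite load inhibition, % / Reagent: Tulahuen C4 trypomastigotes, 5000/well / Schedule: co-culture of at least 90 h after 3 h attachment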
CHT block: inhibitors of human choline transporter CHT; CHT-expressing cells, membrane potential dye, choline response; hits give low values; 310,000 compounds, 0.86% hits; High affinity choline transporter 1 (Homo sapiens), Q9GZV3; B-score at 10 µM;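 active = B-score over 3 SD under the library average, and starting fluorescence ratio not unusually high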;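 note: choline stimulus applied at its EC90 after an EC20 pre-addition; B-score computed on integrated fluorescence ratio after choline addition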
CHT activ conf: CHT activators, confirmation, cell-based, membrane potential dye, duplicate; shares compounds with CHT allo act; CHT-expressing cells, membrane potential dye fluorescence (FDSS); % of choline EC20–EC90 response window; HEK293 expressing CHT LV-AA mutant; choline added at its EC20; activation, % at 10 µM; 2,500 compounds, 91% hits; AID 504833, 2011;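 active = primary screen active, with duplicate mean activation above negative control mean plus 3 SD, cut at about 11% in these data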
HEK293 MP dye: membrane potential response in parental HEK293 cells, counter-screen for CHT activator project, cell-based, membrane potential dye; shares compounds with CHT allo act; membrane potential dye fluorescence (FDSS); measured after EC20 choline addition; ratio readout change at 10 µM, hits read low; 2,500 compounds, 62% hits;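 active = duplicate-averaged ratio beyond 3 SD from buffer wells, up or down, though filed actives are nearly all decreases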
* marks the source's active call; other numbers are inactive results; i = inactive; ? = inconclusive; . = not tested or not shown.

SMILES	PolyA inhibitor	CHT allo act	T cruzi inh	CHT block	CHT activ conf	HEK293 MP dye
N#Cc1c(N)sc2c1CCN(CCc1ccccc1)C2	8.1	i	3.7	i	30.5*	-41.3*
CCCc1c(CC)c(=N)c2ccccc2n1C	3.7	7.54*	71.7*	i	63.7*	-58.1*
COc1cccc(OC)c1NC(=O)C1CCCN1C(=O)Nc1ccccc1F (stereo not given)	-11.0	.	-12.1	.	.	.
c1ccc(CN2c3ccccc3-c3nc4ccccc4n3C2c2ccccn2)cc1 (stereo not given)	-10.0	6.42*	24.8	i	52.2*	i
O=[N+]([O-])c1ccc(/C=C/C2=NN(c3ccccc3)C(c3ccco3)C2)cc1 (stereo not given)	.	14.8*	.	i	51.1*	i
Cn1nc(C(C)(C)C)c([N+](=O)[O-])c1C(=O)NC1CCCCC1	1.6	i	-12.5	i	.	.
O=C(O)c1ccc(Oc2ccc(S(=O)(=O)c3ccc(C(=O)O)c(C(=O)O)c3)cc2)cc1	2.7	i	-12.5	i	.	.
CCOC(=O)C(C)Sc1cc(CS(=O)(=O)c2ccccc2)nc(-c2ccccc2)n1 (stereo not given)	-12.4	7.7*	17.5	i	5.7	i
CC(C)CC[n+]1ccccc1/C=C/c1ccc(N(C)C)cc1	-1.4	11.8*	27.5	i	60.0*	i
COc1ccc(-c2nc(CN3CCC(C(=O)N4CCc5ccccc54)CC3)c(C)o2)cc1OC	-18.2	i	11.3	i	38.8*	-37.5*
Cc1cc(NC(=O)COC(=O)CCS(=O)(=O)c2cc(Cl)ccc2Cl)no1	9.3	i	-15.6	i	.	.
COc1ccc(NC(=O)C=C(C)C)cc1Cl	8.3	i	-8.2	i	.	.
Cc1ccn2c(c1)nc(=O)c1cc(S(=O)(=O)N3CCCCC3)ccc12	-8.2	i	-21.2	i	31.8*	-26.8*
CN1CCN(NC(=O)c2cc(-c3ccc(Cl)s3)nc3ccccc23)CC1	-12.3	i	11.9	i	6.7	-36.5*
COc1cc(C(=O)OCCCN2CCCN(CCCOC(=O)c3cc(OC)c(OC)c(OC)c3)CC2)cc(OC)c1OC	2.4	9.12*	31.9	i	44.5*	-31*
COc1ccc(CCNC(=O)C2CCN(Cc3nc(-c4cccc(Cl)c4)oc3C)CC2)cc1OC	11.3	i	-6.7	i	29.9*	-35.9*
COc1ccc2c(=O)cc(-c3cccnc3)oc2c1OC	-18.0	7.64*	-4.9	i	79.4*	-72.3*
C=CC[n+]1ccc2ccccc2c1C	4.5	7.74*	-0.1	i	64.7*	-60.7*
CN(C)c1ccnc2sc3c(NCC(O)CO)ncnc3c12 (stereo not given)	-13.8	6.69*	0.1	i	49.7*	-44.3*
Cc1ccc(-c2nc(SC(C)C(=O)c3c(N)n(C)c(=O)n(C)c3=O)n[nH]2)cc1 (stereo not given)	17.9	i	-7.4	i	.	.
NNC(=S)Nc1c(F)cc(F)cc1Br	5.6	i	6.6	i	.	.
CCOc1ccc(S(=O)(=O)NCCC(=O)NCC(c2ccc(OC)cc2)N2CCCCC2)cc1 (stereo not given)	6.8	i	-6.2	i	.	.
CCN1CCN(c2nc(-c3ccccn3)nc3ccccc23)CC1	0.5	i	34.9	i	57.4*	-91.7*
c1cncc(-c2cn(C[C@H]3CC[C@@H]([C@@H]4CC[C@H](Cn5cc(-c6cccnc6)nn5)O4)O3)nn2)c1	0.5	i	2.1	i	.	.
O=C(C[n+]1cc(Br)cc(Br)c1)c1ccc(Cl)cc1	-0.4	i	-11.0	i	.	.
SMILES	PolyA inhibitor	CHT allo act	T cruzi inh	CHT block	CHT activ conf	HEK293 MP dye
CCOC(=O)C(C)NC(=O)CCc1nnc2ccc(N3CCC(C)CC3)nn12 (stereo not given)	6.6	i	-9.5	i	.	.
CCC(=O)Nc1cccc(-c2cn3ccccc3n2)c1	-2.7	i	6.8	i	45.0*	-41.5*
COc1ccccc1CNC(=O)COc1cc2c(c3oc(=O)cc(C)c13)CCC(C)(C)O2	12.1	i	27.9	i	24.2*	i
N#Cc1c(NC(=O)c2ccc([N+](=O)[O-])o2)sc2c1CCC2	-16.1	i	31.6	i	.	.
CCCc1cc(=O)oc2cc(OCC(=O)NCCCN3CCOCC3)ccc12	3.3	i	-12.1	i	37.1*	-35.5*
Cc1ccccc1C1C(C#N)=C2NC(=O)c3c(sc4c3CCCCC4)N2C2=C1C(=O)CC(C)(C)C2 (stereo not given)	-1.7	i	-7.6	i	.	.
Cc1cc(N2CCOCC2)n2cc(-c3ccc(F)cc3)nc2n1	0.2	i	3.3	i	31.0*	-21.1*
Cc1ccc(C(=O)C[n+]2cccc(C(N)=O)c2)cc1	-1.7	i	3.3	i	.	.
Cc1cccc(CN2CCCC(C(=O)N3CCCCC3)C2)c1 (stereo not given)	16.8	i	24.5	i	.	.
COc1ccc(N(CC(=O)Nc2ccc(C)cn2)S(=O)(=O)c2c(C)noc2C)cc1	-21.2	6.59*	9.1	i	7.2	i
COc1cc(NC(=O)CN2C(=O)C(c3ccccc3)=NC23CCCCCC3)cc(OC)c1	5.9	7.59*	21.4	i	6.4	i
CCOC(=O)c1oc2ccc(CNCCO)c(Cl)c2c1C	12.0	8.27*	10.3	i	37.0*	-28.8*
COCCN(C(=O)COC(=O)C1CC1C)c1c(N)n(Cc2ccccc2)c(=O)[nH]c1=O (stereo not given)	-1.9	i	2.4	i	.	.
Cn1c(=O)c2c(nc(N3CCc4ccccc4C3)n2Cc2ccc(Br)cc2)n(C)c1=O	2.6	i	12.0	i	27.5*	-26*
CCOC(=O)c1c(NC(=O)CSc2nc3ccccc3o2)sc(C(C)=O)c1C	3.4	9.07*	-6.0	i	11.8*	i
CCc1cccc(NC(=O)c2cccc(S(=O)(=O)N3CCN(C)CC3)c2)c1	-32.2	i	-12.5	i	.	.
CC(OC(=O)CCCN=C1NS(=O)(=O)c2ccccc21)C(=O)Nc1ccccc1[N+](=O)[O-] (stereo not given)	9.2	i	3.1	i	.	.
COC(=O)c1ccc(CNC(=O)C(NC(=O)c2ccco2)C(C)C)cc1 (stereo not given)	25.4	i	-14.6	i	.	.
COc1ccc(-c2cc(C(F)(F)F)c(C#N)c(SCC(=O)O)n2)cc1OC	12.3	i	-2.5	i	.	.
Cc1ccc(-n2cccn2)c(CN2CCCC(CNC(=O)c3ccc(F)cc3)C2)c1 (stereo not given)	6.6	i	3.8	i	39.0*	i
COc1cccc(-c2cn(C[C@H]3CC[C@@H]([C@@H]4CC[C@H](Cn5cc(-c6cccc(OC)c6)nn5)O4)O3)nn2)c1	-11.9	6.97*	11.6	i	15.1*	i
c1ccc(Cc2nnc3sc(-c4cccs4)nn23)cc1	3.0	i	-1.8	i	.	.
